# Results from different studies.
# Each line is one published result; the experiments were not run side by side.
# RPS6KA6 N-terminal kinase domain: Ribosomal protein S6 kinase alpha-6, N-terminal kinase domain (RPS6KA6, Homo sapiens, UniProt Q9UK32)
# RPS6KA6: Ribosomal protein S6 kinase alpha-6 (RPS6KA6, Homo sapiens, UniProt Q9UK32)
# RPS6KA6 C-terminal kinase domain: Ribosomal protein S6 kinase alpha-6, C-terminal kinase domain (RPS6KA6, Homo sapiens, UniProt Q9UK32)
Compound,target,read-out,mode,technique,concentration,measurement,value
COc1ccc2cc(OCC3(C(=O)O)CN(C(=O)c4ccc(F)cc4)C3)ccc2c1,RPS6KA6 N-terminal kinase domain,cell-free assay,,competition with immobilised ligand,1 µM,remaining binding,77%
Nc1nc(Nc2ccc(S(N)(=O)=O)cc2)nn1C(=O)c1c(F)cccc1F,RPS6KA6,cell-free assay,,,0.5 µM,remaining signal,24.7%
Cc1cnc(NC2CCOCC2)nc1-n1cnc(C(=O)NC(CN)c2cc(F)cc(Cl)c2)c1 (stereo not shown),RPS6KA6,enzyme activity,inhibitor,radiometric,1 µM,remaining activity,17%
Cc1cc(NC(=O)c2cccc3cc(-c4cccc5[nH]nc(N)c45)ccc23)ccc1F,RPS6KA6,enzyme activity,inhibitor,,0.1 µM,activity vs control,94%
c1cnn2ncc(-c3ccnc(N4CCC45COC5)n3)c2c1,RPS6KA6 C-terminal kinase domain,binding,,competition with immobilised ligand,1 µM,remaining binding,66%
Nc1ncnc2occ(-c3ccc(NC(=O)Nc4cc(C(F)(F)F)ccc4F)cc3)c12,RPS6KA6 C-terminal kinase domain,cell-free assay,inhibitor,,20 µM,remaining signal,18%
CCCS(=O)(=O)Nc1ccc(F)c(C(=O)c2c[nH]c3ncc(-c4ccc(Cl)cc4)cc23)c1F,RPS6KA6,enzyme activity,inhibitor,,1 µM,inhibition,< 10%
CC/C(=N\NC(=O)C(C)Nc1ccccc1)c1ccc(O)c(C)c1O (stereo not shown),RPS6KA6,enzyme activity,inhibitor,,0.1 µM,inhibition,28.6%
COc1cc2ncnc(Nc3ccc(Oc4ccccc4)c(C)c3C)c2cc1OC,RPS6KA6,enzyme activity,inhibitor,,1 µM,inhibition,19%
Oc1ccc(-c2nc(-c3ccncc3)c(-c3ccc(F)cc3)[nH]2)cc1,RPS6KA6,cell-free assay,,,0.5 µM,remaining signal,110%
CCOc1cc(-c2nncn2C)ccc1Nc1ncc2cc(C)nc(NCC(C)(C)C)c2n1,RPS6KA6,enzyme activity,inhibitor,FRET,1 µM,inhibition,24%
CO[C@@H](C)c1c(Nc2ccc([C@@H](N(C)C(=O)C3CCS(=O)(=O)CC3)C(F)(F)F)cc2)cnc2cc(Cl)nn12,RPS6KA6 C-terminal kinase domain,cell-free assay,,competition with immobilised ligand,1 µM,remaining binding,98%
CCN1CCC2(CC1)NC(=O)c1c(c3ccc(Cl)c(Cl)c3n1C)C2C#N (racemic),RPS6KA6,thermal stability,,DSF,10 µM,ΔTm,0 °C
CS(=O)(=O)N1CCCC(NC(=O)[C@H](CCC2CCCCC2)NC(=O)c2ccc(CNC(=O)c3cnc4ccccn34)cc2)C1 (stereo partly shown),RPS6KA6 N-terminal kinase domain,cell-free assay,,competition with immobilised ligand,0.1 µM,remaining binding,97%
C[C@@H]1CCN(c2nccc(-c3cnn4ncccc34)n2)C1,RPS6KA6 N-terminal kinase domain,binding,,competition with immobilised ligand,1 µM,remaining binding,71%
O=C(N[C@H]1CCCCC/C=C\C2C[C@@]2(C(=O)O)NC(=O)[C@@H]2C[C@@H](Oc3ccncc3)CN2C1=O)OC1CCCC1 (stereo partly shown),RPS6KA6 N-terminal kinase domain,binding,,competition with immobilised ligand,1 µM,remaining binding,60%
Cc1ccc(C(=O)Nc2ccc(CN3CCN(C)CC3)c(C(F)(F)F)c2)cc1C#Cc1cnc2cccnn12,RPS6KA6,enzyme activity,inhibitor,,23.5 nM,remaining activity,93%
Cn1c2c(Cl)c(Cl)ccc2c2cn[nH]c(=O)c21,RPS6KA6,thermal stability,,DSF,10 µM,ΔTm,2 °C
Cc1nccc(COC(=O)N2C[C@@H]3[C@@H](CNC(=O)c4ccc5[nH]nnc5c4)[C@@H]3C2)n1,RPS6KA6 N-terminal kinase domain,cell-free assay,,competition with immobilised ligand,1 µM,remaining binding,100%
CN(CCCC(F)(F)F)c1nccc(-c2cnn3ncccc23)n1,RPS6KA6 N-terminal kinase domain,binding,,competition with immobilised ligand,1 µM,remaining binding,100%
O=C(Nc1cnn(-c2csc(C(=O)NC3COC3)c2)c1)Nc1ccccc1Cl,RPS6KA6,enzyme activity,inhibitor,,5 µM,remaining activity,107%
O=C(N1CCS(=O)(=O)CC1)N1C[C@H](c2ccc(OC(F)(F)F)cc2)C[C@H](c2nc(C3CC3)no2)C1,RPS6KA6 C-terminal kinase domain,cell-free assay,,competition with immobilised ligand,1 µM,remaining binding,100%
O=C(Nc1cnn(-c2csc(C(=O)NC3COC3)c2)c1)Nc1c(F)cccc1Cl,RPS6KA6,enzyme activity,inhibitor,,5 µM,remaining activity,92.2%
Cn1c2c(Cl)c(Cl)ccc2c2cc(N)[nH]c(=O)c21,RPS6KA6,thermal stability,,DSF,10 µM,ΔTm,3.3 °C
Cn1nc(C(=O)NCc2ccc(C(=O)O)cc2)cc1-c1ccc2[nH]ccc2c1,RPS6KA6 C-terminal kinase domain,cell-free assay,,competition with immobilised ligand,0.1 µM,remaining binding,85%
Cn1c2c(c3ccc(Cl)c(Cl)c31)C(C#N)C(C)(C)NC2=O (stereo not shown),RPS6KA6,thermal stability,,DSF,10 µM,ΔTm,2.6 °C
CC(C)(C)c1nc2c(s1)c1nc(N)ncc1c1ccc(NS(=O)(=O)c3c(F)cccc3F)c(F)c12,RPS6KA6,enzyme activity,inhibitor,radiometric,1 µM,remaining activity,97%
N[C@H]1CCN(c2nccc(-c3cnn4ncccc34)n2)C1,RPS6KA6 N-terminal kinase domain,binding,,competition with immobilised ligand,1 µM,remaining binding,100%
CS(=O)(=O)CCNCc1ccc(-c2ccc3ncnc(Nc4ccc(OCc5cccc(F)c5)c(Cl)c4)c3c2)o1,RPS6KA6,cell-free assay,,,0.5 µM,remaining signal,108%
CN(C)c1ncnc(-c2ccc3nc(Nc4cc(CN5CCN(C(=O)CC(F)(F)F)CC5)ccn4)[nH]c3c2)c1Cl,RPS6KA6 C-terminal kinase domain,cell-free assay,,competition with immobilised ligand,1 µM,remaining binding,81%
CCN(CC)CCNC(=O)c1c(C)[nH]c(/C=C2\C(=O)Nc3ccc(F)cc32)c1C,RPS6KA6,cell-free assay,,,0.5 µM,remaining signal,17.5%
CNC(=O)c1cc(Oc2ccc(NC(=O)Nc3ccc(Cl)c(C(F)(F)F)c3)cc2)ccn1,RPS6KA6,enzyme activity,inhibitor,,0.3 µM,inhibition,-29%
N#CCCc1ccc2c(c1)-c1[nH]c3ccc([N+](=O)[O-])cc3c1CC(=O)N2,RPS6KA6,cell-free assay,,,0.5 µM,remaining signal,13.4%
CN1CCC2(CC1)NC(=O)c1c(c3ccc(Cl)c(Cl)c3n1C)C2C#N (racemic),RPS6KA6,thermal stability,,DSF,10 µM,ΔTm,0 °C
